Published values of several laboratories.
Target: Serine/threonine-protein kinase Nek5 (NEK5, Homo sapiens, UniProt Q6P3R8)
Residues used in one study (Q6P3R8 1-708): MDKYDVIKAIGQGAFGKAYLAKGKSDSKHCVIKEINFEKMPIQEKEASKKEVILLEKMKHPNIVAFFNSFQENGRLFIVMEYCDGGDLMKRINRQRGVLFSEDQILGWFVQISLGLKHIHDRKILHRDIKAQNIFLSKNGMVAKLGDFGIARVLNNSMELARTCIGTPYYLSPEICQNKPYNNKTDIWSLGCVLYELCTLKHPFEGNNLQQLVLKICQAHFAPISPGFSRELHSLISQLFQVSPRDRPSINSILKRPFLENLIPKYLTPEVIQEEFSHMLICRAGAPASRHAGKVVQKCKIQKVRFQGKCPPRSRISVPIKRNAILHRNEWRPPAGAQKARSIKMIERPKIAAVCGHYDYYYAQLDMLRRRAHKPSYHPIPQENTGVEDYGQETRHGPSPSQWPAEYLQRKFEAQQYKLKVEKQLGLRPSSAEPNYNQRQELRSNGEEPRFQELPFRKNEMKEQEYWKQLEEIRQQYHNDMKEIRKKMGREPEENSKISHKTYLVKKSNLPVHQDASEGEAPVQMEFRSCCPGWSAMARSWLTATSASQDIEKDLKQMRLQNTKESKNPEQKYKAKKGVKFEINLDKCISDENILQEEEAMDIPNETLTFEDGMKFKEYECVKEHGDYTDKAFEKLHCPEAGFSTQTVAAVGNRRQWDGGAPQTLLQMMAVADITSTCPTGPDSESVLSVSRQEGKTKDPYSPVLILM

`CCOCCn1cc(C(=O)Nc2ccc(-n3nc(-c4cccnc4)cc3C(F)(F)F)cn2)ccc1=O` has a remaining binding of 100% (cell-free assay; competition with immobilised ligand; 1 µM).
For `C[C@@H](c1ccc(-n2cnc3c(N)ncnc32)cc1)N1CCc2nn(C)c(Cc3ccccc3)c2C1=O`, the remaining binding was 92% (binding; competition with immobilised ligand; 0.1 µM).
The remaining binding of `CN(C)c1nccc(-c2cnn3ncccc23)n1` is reported as 100% (binding; 1 µM).
With `Cc1cnc(Nc2ccc(C(=O)N3CCC(N4CCCC4)CC3)cc2)nc1-c1cc2ccccc2s1` the remaining binding was 0.1% (binding; competition with immobilised ligand; 1 µM).
`CCN1CCN(Cc2ccc(C(=O)Nc3ccc(C)c(Oc4ccc5c(c4)CC(=O)N5)c3)cc2C(F)(F)F)CC1` gave a remaining binding of 100% (binding; competition with immobilised ligand; 1 µM).
For `O=C(c1ccc(Nc2ncc(Cl)c(-c3cc4ccccc4s3)n2)cc1)N1CCC(N2CCCC2)CC1`, the remaining binding was 0% (binding; competition with immobilised ligand; 1 µM).
`COc1ncc2cc3ccccc3nc2c1C#N` has a remaining binding of 88% (cell-free assay; competition with immobilised ligand; 5 µM).
`CN(CCCC(F)(F)F)c1nccc(-c2cnn3ncccc23)n1` has a remaining binding of 100% (binding; 1 µM).
The remaining binding of `O=C(NCC1CCOCC1)c1n[nH]cc1NC(=O)c1c(F)cccc1F` is reported as 100% (binding; competition with immobilised ligand; 1 µM).
With `c1ccc(N2CCN(Cc3nc4ccccc4[nH]3)CC2)nc1` the remaining binding was 100% (binding; competition with immobilised ligand; 1 µM).
`COc1cnc(Nc2cccc(S(N)(=O)=O)c2)nc1N1CCN(c2ccccc2)C(=O)C1` has a remaining binding of 88% (binding; competition with immobilised ligand; 1 µM).
With `Cc1cc(NC(=O)c2cccc(S(F)(F)(F)(F)F)c2)cc(-n2ccn3nc(-c4cccnc4)cc23)c1` the remaining binding was 86.8% (cell-free assay; competition with immobilised ligand; 1 µM).
`O=C(NCCCN1CCOCC1)c1ccc(Nc2nccc(-c3cc4ccccc4s3)n2)cc1` gave a remaining binding of 4.4% (binding; competition with immobilised ligand; 1 µM).
With `N[C@H]1CCN(c2nccc(-c3cnn4ncccc34)n2)C1` the remaining binding was 87% (binding; 1 µM).
`Cn1nc(C(F)(F)F)cc1-c1cnc(N2CCc3cc(S(=O)(=O)Nc4c(F)cc(Cl)cc4F)cc(N4CCCC4=O)c32)nc1` gave a remaining binding of 86% (cell-free assay; competition with immobilised ligand; 1 µM).
`CC1CCCN1c1nccc(-c2cnn3ncccc23)n1` (stereo not drawn) gave a remaining binding of 100% (binding; 1 µM).
`CNC(=O)[C@@H]1CC[C@@H](n2c(-c3ccc4cnccc4c3)nc3ccc(C(=O)NCc4cccc(C(N)=O)c4)cc32)C1` has a remaining binding of 100% (binding; competition with immobilised ligand; 1 µM).
For `CN(C)c1ncc(F)c(-c2cnn3ncccc23)n1`, the remaining binding was 88% (binding; 1 µM).
For `C[C@H](c1ccc(F)cc1)N(Cc1cccc(C(=O)O)c1)C(=O)c1cnc2ccccc2c1`, the remaining binding was 100% (cell-free assay; competition with immobilised ligand; 1 µM).
`C[C@H]1CCN(c2nccc(-c3cnn4ncccc34)n2)C1` gave a remaining binding of 90% (binding; 1 µM).
For `O=C(Nc1cccnn1)N1CCC(=Cc2cccc(Oc3ccc(C(F)(F)F)cn3)c2)CC1`, the remaining binding was 97% (cell-free assay; competition with immobilised ligand; 1 µM).
